Measurements reported in ChEMBL document CHEMBL1125185, “Nonpeptide angiotensin II receptor antagonists: the discovery of a series of N-(biphenylylmethyl)imidazoles as potent, orally active antihypertensives” (J Med Chem, 1991).

Experiments:
[1] = test system: Rattus norvegicus; test: Blood pressure lowering activity in renal hypertensive rats after intravenous administration; format: functional
Summary of the method: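 Male Sprague-Dawley CD rats had the left renal artery ligated under hexobarbital (100 mg/kg ip). Six days later the jugular vein and carotid artery were cannulated under hexobarbital (90 mg/kg ip). Compound was given intravenously to the conscious hypertensive rats while mean arterial pressure was recorded.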

[2] = test system: Rattus norvegicus; test: Blood pressure lowering activity in renal hypertensive rats after peroral administration; format: functional
Summary of the method: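 Conscious male Sprague-Dawley CD rats, six days after left renal artery ligation and with jugular and carotid cannulae, were dosed by oral gavage at 1-100 mg/kg (4-6 rats/dose). Mean arterial pressure was monitored for 3 h.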

[3] = biological target: T1, Angiotensin II receptor (Rattus norvegicus, UniProt P29089+P25095+P35351); test: Inhibition of radioligand [3H]angiotensin II binding to angiotensin II receptor of rat adrenal cortical membrane
T1 sequence (P29089 whole entry): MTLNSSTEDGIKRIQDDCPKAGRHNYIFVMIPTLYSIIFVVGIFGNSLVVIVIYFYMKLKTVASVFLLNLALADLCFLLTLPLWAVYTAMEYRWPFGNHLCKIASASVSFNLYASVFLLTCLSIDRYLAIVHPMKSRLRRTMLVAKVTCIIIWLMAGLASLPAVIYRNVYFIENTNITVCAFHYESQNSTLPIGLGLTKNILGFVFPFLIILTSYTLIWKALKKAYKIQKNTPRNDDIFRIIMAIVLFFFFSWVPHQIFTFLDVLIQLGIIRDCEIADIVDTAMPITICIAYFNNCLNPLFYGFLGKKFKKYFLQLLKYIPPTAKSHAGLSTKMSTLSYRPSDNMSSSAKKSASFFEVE
T1 sequence (P25095 whole entry): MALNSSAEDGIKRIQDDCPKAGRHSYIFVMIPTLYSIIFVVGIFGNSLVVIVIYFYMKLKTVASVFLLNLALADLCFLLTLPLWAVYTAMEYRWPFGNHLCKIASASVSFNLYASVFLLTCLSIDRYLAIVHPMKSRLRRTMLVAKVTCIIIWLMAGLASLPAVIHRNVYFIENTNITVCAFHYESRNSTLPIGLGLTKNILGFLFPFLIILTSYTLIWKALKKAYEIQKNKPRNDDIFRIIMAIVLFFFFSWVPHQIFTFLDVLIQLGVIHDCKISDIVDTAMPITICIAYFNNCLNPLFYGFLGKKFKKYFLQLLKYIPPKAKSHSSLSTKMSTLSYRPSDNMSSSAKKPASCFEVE
T1 sequence (P35351 whole entry): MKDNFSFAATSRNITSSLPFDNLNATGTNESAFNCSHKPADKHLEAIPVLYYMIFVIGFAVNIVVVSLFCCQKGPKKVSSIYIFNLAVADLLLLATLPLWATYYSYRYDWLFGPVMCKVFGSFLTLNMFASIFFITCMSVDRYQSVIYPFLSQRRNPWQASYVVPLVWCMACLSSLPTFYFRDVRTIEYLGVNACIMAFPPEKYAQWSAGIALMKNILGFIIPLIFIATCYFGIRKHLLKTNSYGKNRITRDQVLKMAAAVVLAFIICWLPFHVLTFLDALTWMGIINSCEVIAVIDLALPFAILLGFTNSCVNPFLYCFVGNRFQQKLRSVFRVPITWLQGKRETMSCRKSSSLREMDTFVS
Summary of the method: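 Rat adrenal cortical microsomes came from male Sprague-Dawley CD rats (300-400 g) and were prepared at 4 °C in sucrose/EDTA/Tris pH 7.4. Samples were filtered and counted, in duplicate. Specific binding was defined with 1 µM unlabeled AII. IC50 was taken from the linear portion of the displacement curve.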

SMILES | IC50 [3] [µM] | Activity [1] [mg/kg] | Activity [2] [mg/kg]
CCCCc1nc(Cl)c(COC)n1Cc1ccc(-c2ccccc2C(=O)Nc2nn[nH]n2)cc1 |  | 10 | 
C=CCOC(=O)NCc1c(Cl)nc(CCCC)n1Cc1ccc(-c2ccccc2C(=O)O)cc1 | 0.39 | 10 | 100
CCCCc1nc(Cl)c(COC(C)=O)n1Cc1ccc(-c2ccccc2C(=O)O)cc1 |  | 10 | 100
CCCCc1nc(Cl)c(COC)n1Cc1ccc(-c2ccccc2Cc2nnn[nH]2)cc1 | 0.3 | 10 | 100
CCCc1nc(Cl)c(CO)n1Cc1ccc(-c2ccccc2C(=O)O)cc1 | 0.16 | 3 | 30
CCCCc1nc(Cl)c(CO)n1Cc1ccc(-c2ccccc2C(N)=O)cc1 | 35 |  | 
CCCCc1nc(Cl)c(C=O)n1Cc1ccc(-c2cccc(-c3nn[nH]n3)c2)cc1 | > 1 | >10 | 30
CCCCc1nc(Cl)c(CNC(=O)OC)n1Cc1ccc(-c2ccccc2C(=O)O)cc1 | 0.25 | 3 | 30
CCCCc1nc(Cl)c(C=O)n1Cc1ccc(-c2ccccc2-c2nn[nH]n2)cc1 | 0.02 | 0.3 | 3
CCCCc1nc(Cl)c(CN)n1Cc1ccc(-c2ccccc2C(=O)O)cc1 | 3.2 |  | 
CCCCc1nc(I)c(CO)n1Cc1ccc(-c2ccccc2-c2nn[nH]n2)cc1 |  | 1 | 10
CCCCc1nc(Br)c(CO)n1Cc1ccc(-c2ccccc2C(=O)O)cc1 | 0.09 | 3 | 30
CCCCc1nc(Cl)c(CO)n1Cc1ccc(-c2cccc(C(=O)O)c2)cc1 |  | 45 | 100
CCCCc1nc(Br)c(CO)n1Cc1ccc(-c2ccccc2-c2nn[nH]n2)cc1 |  | 0.3 | 3
O=C(O)c1ccccc1-c1ccc(Cn2c(-c3ccccc3)nc(Cl)c2CO)cc1 |  | 10 | 100

More lines, main results first:

IC50 [3] [µM] | SMILES | Activity [1] [mg/kg] | Activity [2] [mg/kg]
0.37 | CCCCc1nc(Cl)c(CO)n1Cc1ccc(-c2ccccc2-c2n[nH]c(C(F)(F)F)n2)cc1 | 1 | 10
1.3 | CCCCc1nc(Cl)c(C(=O)N(C)C)n1Cc1ccc(-c2ccccc2C(=O)O)cc1 | 10 | 10
0.29 | CCCCc1nc(Cl)c(/C=N/NC2=NCCN2)n1Cc1ccc(-c2ccccc2-c2nn[nH]n2)cc1 | 3 | 30
3 | CCCCc1nc(Cl)c(CO)n1Cc1ccc(-c2c(OC)cccc2C(=O)O)cc1 | 10 | 100
0.66 | CCCCc1nc(Cl)c(/C=N/NS(=O)(=O)c2ccccc2)n1Cc1ccc(-c2ccccc2-c2nn[nH]n2)cc1 | 3 | 30
1.9 | CCCCc1nc(Cl)c(CO)n1Cc1ccc(-c2cccc(C)c2C(=O)O)cc1 | 3 | 10
0.98 | CCCCCc1nc(Cl)c(CO)n1Cc1ccc(-c2ccccc2C(=O)O)cc1 | 3 | 30
0.2 | CCCCc1nc(Cl)c(CNC(=O)OCC)n1Cc1ccc(-c2ccccc2C(=O)O)cc1 | 10 | 100
0.061 | CCCCc1nc(I)c(CO)n1Cc1ccc(-c2ccccc2C(=O)O)cc1 | 10 | 100
0.41 | CCCCc1nc(Cl)c(C(O)c2ccccc2)n1Cc1ccc(-c2ccccc2-c2nn[nH]n2)cc1 (centres undefined) | 3 | >30
